Data: PubChem BioAssay
Records with an inconclusive call do not appear.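 The calls were made as follows, unless noted: active = growth inhibition above 25% in both replicates, a cutoff set 3 SD above the mean; inconclusive = above 25% in only one replicate; inactive = the rest.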

Assays:
[1] = OD615 S. cerevisiae growth inhibition, permissive medium, pilot counter-assay, permissive growth control for S. cerevisiae lifespan shortening project (AID 705); details: OD615, 24 h, at 10 µM, stronger effect = higher value
Outline: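 Timing: 24 h exposure, 30 °C / Material: Saccharomyces cerevisiae strain carrying genetically modified DeaD replicative-lifespan system / Signal: OD at 615 nm / Compound: 10 µM single dose, 0.25% DMSO / Medium: SC raffinose/galactose permissive medium / Evaluation: reduction in yeast growth (OD615)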

[2] = Restrictive medium S. cerevisiae growth inhibition, OD615, pilot screen of yeast lifespan reduction project, restrictive growth control (AID 706;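 active = growth inhibition above a set limit, 3 SD over mean compound inhibition, in both replicates, cut at about 43% in these data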;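 also: modified DeaD lifespan yeast strain shifted to restrictive glucose medium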); details: OD615, 48 h, at 10 µM, stronger effect = higher value
Outline: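 System: Engineered S. cerevisiae DeaD strain | Detection: OD615 | Buffer or medium: CSMM-D glucose medium | Doses: 10 µM compound, 0.25% DMSO | Timing: 4 h pre-growth plus 48 h compound exposure, 30 °C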

[3] = viability gain of MRP-1-high H69AR cells under doxorubicin, pilot screen, MRP-1 activator project, CellTiter-Glo, duplicate (AID 807;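 active = viability increase at or above a cutoff of the median across tested compounds plus 3 SD, cut at about 8.5% in these data, passing the limit was not always enough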;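 also: compound pretreatment 18-22 h then 72 h combined with doxorubicin; 0% = doxorubicin alone and 100% = vehicle without doxorubicin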); details: H69AR viability with doxorubicin, CellTiter-Glo luminescence; at 10 µM; stronger effect = higher value
[4] = growth suppression of beta-catenin knockout HCT116, pilot screen, human colon tumor cells (AID 823;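 active = cell viability at or below a set limit in both duplicate runs, the limit being the all-compound median minus 4 SD, cut at about 23% in these data, passing the limit was not always enough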;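 also: 0% = wells killed by 20 µM Hyamine and 100% = untreated DMSO cell wells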); details: CellTiter-Glo, 60 h, at 10 µM, stronger effect = lower value
[5] = inhibitors of the yeast RAM network, pilot screen, dse1pr::URA3 reporter, 5-FOA selection (AID 869;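 active = inhibition over a set limit, the all-compound mean plus 3 SD, in both replicate runs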;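 also: 0% = DMSO wells with no growth and 100% = 10 µM 1-NA-PP1 with full growth; RAM network block rescues cells from 5-FOA so hits raise OD615 growth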); details: S. cerevisiae dse1pr::URA3 5-FOA growth, OD615, 2 d; at 10 µM; stronger effect = higher value; strain carries analog-sensitive mutant Cbk1 kinase
[6] = RAM signaling pathway blockade in yeast – S. cerevisiae, Pdr1DBD-CYC8 efflux-inhibited sensitized strain, primary screen (AID 1298;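 active = RAM network inhibition above 8.4% in each of two replicates, 3 SD over the compound average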;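 also: 0% = DMSO untreated cells without growth and 100% = 10 µM 1-NA-PP1 full growth; higher means more yeast growth rescued from 5-FOA killing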); details: S. cerevisiae cbk1-as DSE1-URA3 strain, 5-FOA growth OD615, 2 d; at 50 µM; stronger effect = higher value
[7] = growth suppression of PTEN-deleted HCT116, pilot screen, cell-based, HCT116 clonal line, CellTiter-Glo (AID 824;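 active = viability at or below 27.92% in each of two runs, the all-compound median minus 4 SD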;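 also: 0% = 20 µM Hyamine control and 100% = vehicle cell control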); details: 60 h, at 10 µM, stronger effect = lower value

Cc1c(Cl)cccc1NC(=O)CCN1CCCC(C)C1 (stereo not drawn)
inactive: growth inhibition [1] -12.9% | growth inhibition [2] 3.83% | viability increase [3] -3.58% | viability [4] 94.7% | inhibition [5] 2.28% | RAM network inhibition [6] 3.43%

CCc1ccc(-c2nc(CSCC(=O)N3CCN(c4ncccn4)CC3)c(C)o2)cc1
inactive: growth inhibition [1] -2.9% | growth inhibition [2] -2.11% | viability increase [3] -3.72% | viability [7] 52.6% | RAM network inhibition [6] 7.89%

O=C(Nc1ccc(F)cc1)c1cc(S(=O)(=O)N2CCCCC2)cs1
inactive: growth inhibition [1] -4.36% | growth inhibition [2] 5.66% | viability increase [3] -2.46% | viability [7] 61.1% | inhibition [5] 2.75% | RAM network inhibition [6] -0.1%

COCCNC(=O)C1c2ccccc2C(=O)N(CCOC)C1c1ccc(F)cc1 (stereo not drawn)
inactive: growth inhibition [1] -6.02% | growth inhibition [2] 3.31% | viability increase [3] -2.15% | viability [7] 101% | inhibition [5] 1.29% | RAM network inhibition [6] 0.46%
